Measured values as given in ChEMBL document CHEMBL1126619, “Design of thymidylate synthase inhibitors using protein crystal structures: the synthesis and biological evaluation of a novel class of 5-substituted quinazolinones” (J Med Chem, 1993).
pIC50, pKi: −log10 of the molar value.

Experiments:
[1] = target: T1, Thymidylate synthase (Homo sapiens, UniProt P04818); test: (§1) Inhibition of human Thymidylate synthase
[2] = target: T2, Thymidylate synthase (Escherichia coli, UniProt C3SWJ7); test: (§2) Inhibition of purified Escherichia coli Thymidylate synthase
[3] = tested on: GC3/MTK-; test: Inhibition of cellular growth in human adenocarcinoma cell line (GC3/M TK) deficient in thymidine kinase; type: functional, cell-based
[4] = target: T2, Thymidylate synthase; test: as §2; remark: listed apart in the source
[5] = tested on: CCRF-CEM; test: Inhibition of human lymphoblastic leukemia (CCRF-CEM) cell growth measured using a modification of the MTT36 colorimetric assay of Mosmann; type: functional, cell-based
[6] = tested on: L1210; test: Inhibition of mouse L1210 (murine leukemia) cell growth measured using a modification of the MTT36 colorimetric assay of Mosmann; type: functional, cell-based
[7] = tested on: L1210; test: The ratio of IC50 of the inhibitor (assayed in L1210 cells) in presence and absence of thymidine; type: functional, Mus musculus
Procedure, shortened: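 Murine L1210 leukemia cells grown in RPMI-1640 with 5% fetal calf serum and 0.5% DMSO, seeded at 1000 cells/well, over nine 2-fold serial dilutions of compound, with or without 10 μM thymidine replenished daily over 3 days.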

[8] = target: T1, Thymidylate synthase; test: as §1; remark: listed apart in the source
[9] = target: T1, Thymidylate synthase; test: Compound was tested for TS activity against human Thymidylate synthase by tight binding kinetics
[10] = Partition coefficient (logP); type: physicochemical; conditions: octanol/water

T1 sequence (P04818 whole entry): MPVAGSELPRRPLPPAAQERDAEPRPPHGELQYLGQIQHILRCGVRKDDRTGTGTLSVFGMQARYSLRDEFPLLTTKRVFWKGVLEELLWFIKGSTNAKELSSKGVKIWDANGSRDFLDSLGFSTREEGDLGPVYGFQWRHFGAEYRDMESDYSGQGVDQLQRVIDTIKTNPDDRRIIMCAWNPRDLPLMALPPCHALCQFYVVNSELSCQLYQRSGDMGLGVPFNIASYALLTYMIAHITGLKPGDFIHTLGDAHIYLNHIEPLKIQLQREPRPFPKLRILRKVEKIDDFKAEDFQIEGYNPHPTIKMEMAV
T2 sequence (C3SWJ7 whole entry): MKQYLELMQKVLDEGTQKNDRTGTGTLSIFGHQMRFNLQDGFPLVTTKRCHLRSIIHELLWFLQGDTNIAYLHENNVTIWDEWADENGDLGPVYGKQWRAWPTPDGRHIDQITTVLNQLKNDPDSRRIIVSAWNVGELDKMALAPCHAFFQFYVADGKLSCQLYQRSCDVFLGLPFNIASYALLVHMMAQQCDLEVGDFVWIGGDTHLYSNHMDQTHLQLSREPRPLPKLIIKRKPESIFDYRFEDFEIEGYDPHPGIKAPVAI

Structure (SMILES)	pKi [1]	pKi [2]	pIC50 [3]	pKi [4]	pIC50 [5]	pIC50 [6]	Thymidine shift [7]	pKi [8]	pKi [9]	logP [10]
Cc1nc(O)c2c(Sc3ccncc3)cccc2n1	6.02	4.52	< 4.57	5.00	< 4.57					
Cc1ccc2nc(N)[nH]c(=O)c2c1Sc1ccncc1 [NOLATREXED]		6.85	6.00	7.31	6.09	6.00				
Cc1nc(O)c2c(Oc3ccccc3)cccc2n1	< 4.00			< 4.00	< 4.30	< 4.30				
Cc1nc(O)c2c(Sc3ccnnc3)c(C)ccc2n1	7.06	5.96	< 4.90	6.22						
COc1ccc2nc(C)nc(O)c2c1Sc1ccncc1		5.41	4.49	5.82	4.59	4.68				
Cc1ccc2nc(N)nc(O)c2c1Sc1ccnc(N(C)C)c1	7.49		5.28		5.31	5.74	>20	7.30		
Cc1ccc2nc(N)nc(O)c2c1Sc1ccnc(C(F)(F)F)c1	7.55		< 5.70		< 5.70	5.74	>5	7.62		
Cc1nc(O)c2c(Sc3cccnc3)c(C)ccc2n1	6.51	5.03	< 5.60	5.77	< 5.60	< 5.60		5.96		
Cc1ccc2nc(N)nc(O)c2c1Sc1ccc(C(=O)N[C@H](CCC(=O)O)C(=O)O)cc1			5.77		6.28	5.60	~8		9.91	
COc1cc(Sc2c(C)ccc3nc(C)nc(O)c23)ccn1	7.43	6.15	< 5.30	6.55				7.34		
Cc1nc(O)c2c(Sc3ccccc3)cccc2n1	< 5.00			< 5.00	< 5.38	< 5.38				
Cc1nc(O)c2c(Sc3ccnc(C(F)(F)F)c3)c(C)ccc2n1	7.15	6.27		6.64						
Nc1nc(O)c2c(Sc3ccncc3)c(Cl)ccc2n1	7.70		5.69		5.68	5.89	~14	7.74		
CCc1ccc2nc(C)nc(O)c2c1Sc1ccncc1	6.70		< 5.00		< 5.00	< 5.00	~10	6.23		
Cc1nc(O)c2c(Sc3ccc(C(=O)N[C@H](CCC(=O)O)C(=O)O)cc3)c(C)ccc2n1			5.39		6.00	5.98	>22		8.88	
Cc1nc(O)c2c(Sc3ccncc3)c(C)ccc2n1	7.03	6.09	5.22	6.30	5.28	5.46	>14	7.24		2.16
Cc1nc(O)c2c(Sc3ccc(C(=O)O)cc3)c(C)ccc2n1	6.85		< 4.30		< 4.30	4.30	>5	7.19		
Cc1nc(O)c2c(Sc3ccc([N+](=O)[O-])cc3)c(C)ccc2n1	7.25	6.14	< 5.40	6.31	5.54	5.52	3.3	7.11		3.29
Cc1nc2ccc(C)c(Sc3ccc(S(=O)(=O)c4ccccc4)cc3)c2c(=O)[nH]1			5.35		5.68	5.74				4.67
Cc1ccc2nc(N)nc(O)c2c1Sc1ccnnc1	7.89		5.82		6.06	5.80	17.6			
Cc1nc(O)c2c(Sc3ccnc(N(C)C)c3)c(C)ccc2n1	7.10		4.74		4.98	5.39	4.25	7.24		
Cc1nc(O)c2c(Sc3ccncc3)c(O)ccc2n1	5.06	3.72	< 4.30	4.29	< 4.30	< 4.30	1			
Cc1nc(O)c2c(Sc3ccccn3)cccc2n1	3.92	< 4.10	< 4.30	< 4.10	< 4.30	< 4.30	1	3.72		
Cc1cc(Sc2c(C)ccc3nc(C)nc(O)c23)ccn1	7.41	6.28	5.30	6.62	5.38	5.38		7.18		
